An excerpt weighted towards active compounds, which were near 2.1% of everything screened.
p-CIP stab down – p/CIP-EGFP fusion destabilizers, primary screen, fluorescence, F442A cells; 16 h; Q05BA5; AID 1984, 2009; decrease of EGFP signal, % at 10 µM; 0.01% of 290,000 active;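 active = EGFP signal decrease of at least 30% at 10 µM or well 3 SD below plate mean, unless failing retest; inactive = the rest, including hits failing retest or dose response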
Pemphigus Ab inh – inhibitors of pemphigus antibody binding to DSG3, primary screen, biochemical, bead-based, flow cytometry, scFv-GFP; Desmoglein-3 (Homo sapiens), P32926; DSG3-coupled beads, scFv-anti-DSG3-GFP binding; active compounds read low; binding (percent of control), % at 10 µM; 0.48% of 310,000 active;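 active = binding more than 3 SD below its plate's average and above zero; inconclusive = below that plate limit but binding exactly zero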;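 also: hits lower antibody fragment binding to DSG3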
Runt-SMMHC FRET – inhibitors of RUNX1 Runt–CBFb-SMMHC binding, primary screen, biochemical, FRET, Cerulean-Runt, Venus-CBFb-SMMHC, uHTS; Runt-related transcription factor 1 (Homo sapiens) + Core-binding factor subunit beta …; Cerulean-Runt/Venus-CBFb-SMMHC FRET ratio 530/480, 1 h; inhibition, % at 20 µM; 0.74% of 220,000 active; AID 1434, 2008;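 active = mean inhibition across duplicate retests at 20 µM reaching about 50%, limit read from the data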;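 also: 0% = DMSO wells and 100% = wells with excess untagged CBFb-SMMHC; inhibitors lower the FRET ratio by blocking Runt binding to CBFb-SMMHC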
Target sequence (Q01196 whole entry, looked up): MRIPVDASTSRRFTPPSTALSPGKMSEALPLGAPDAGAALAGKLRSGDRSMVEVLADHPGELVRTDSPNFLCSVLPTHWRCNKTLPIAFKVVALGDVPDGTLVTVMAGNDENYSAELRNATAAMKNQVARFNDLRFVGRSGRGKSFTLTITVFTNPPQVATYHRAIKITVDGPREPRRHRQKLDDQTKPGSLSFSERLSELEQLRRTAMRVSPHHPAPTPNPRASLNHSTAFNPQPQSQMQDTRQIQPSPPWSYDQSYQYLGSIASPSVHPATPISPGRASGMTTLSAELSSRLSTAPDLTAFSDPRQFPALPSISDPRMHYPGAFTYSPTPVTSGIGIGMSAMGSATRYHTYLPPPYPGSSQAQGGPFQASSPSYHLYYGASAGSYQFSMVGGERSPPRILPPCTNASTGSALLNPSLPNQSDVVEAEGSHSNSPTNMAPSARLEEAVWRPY
Target sequence (Q13951 whole entry, looked up): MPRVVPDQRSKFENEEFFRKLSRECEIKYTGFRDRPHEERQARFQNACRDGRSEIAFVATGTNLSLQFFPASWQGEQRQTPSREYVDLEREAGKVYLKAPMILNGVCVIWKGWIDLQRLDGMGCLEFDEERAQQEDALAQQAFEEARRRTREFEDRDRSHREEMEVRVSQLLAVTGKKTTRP
Runt-CBFb FRET – inhibitors of RUNX1 Runt–CBFb binding, primary screen, biochemical, FRET, Cerulean-Runt, Venus-CBFb, uHTS. 0.46% of 220,000 active. Cerulean-Runt/Venus-CBFb FRET ratio 530/480, 1 h. inhibition, % at 20 µM. Runt-related transcription factor 1 (Homo sapiens) + Core-binding factor subunit beta …;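 active = inhibition over about 50% at 20 µM in the single-dose screen, limit read from the data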;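 also: 0% = DMSO wells and 100% = excess unlabeled CBFb competitor control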
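Assay system: Cerulean-Runt domain fusion protein, energy donor; Signal: fluorescence energy transfer, 422 nm excitation, 530/480 nm emission; Timing: 1 h compound exposure, room temperature; Control set: unlabeled CBFb; Medium: Tris buffer pH 7.5 with salts and BSA; Compound: single test concentration of 20 µM, 1% DMSO final; Probe or stimulus: Venus-CBFb 100 nM.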
Hck-Nef inh – inhibitors of Nef-activated human Hck kinase, primary screen, biochemical, Z-Lyte FRET, 384-well, Hck-YEEI; 0.68% of 220,000 active; Tyrosine-protein kinase HCK (Homo sapiens), P08631; Recombinant Hck-YEEI plus Nef, Z-Lyte FRET kinase assay; inhibition, % at 20 µM;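 active = Hck-Nef kinase inhibition above about 50%, limit read from the data; inactive = inhibition below that limit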;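 also: 0% = DMSO with Hck plus Nef and 100% = Hck alone without Nef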
RanGTP-Impb inh – inhibitors of RanGTP-importin-beta interaction, primary screen, biochemical, FRET, CFP-Ran, YFP-importin-beta, homogeneous; Ran GTPase (GTP-bound) - importin-beta complex; cell-free CFP-Ran/YFP-importin-beta FRET ratio; inhibition, % (no concentration beside the values); 1.1% of 300,000 active; AID 2216, 2009;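 active = more than half of the replicate wells show a fall in the fluorescence ratio signal beyond about 16%, limit read from the data, passing the limit was not always enough; inconclusive = exactly half of the replicate wells pass the set limit; inactive = fewer than half of replicates pass the limit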;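 also: 0% = DMSO wells and 100% = Ran loaded with GDP instead of GTP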
The depositor's hits bear a star; ? = inconclusive; . = no result shown.

SMILES	p-CIP stab down	Pemphigus Ab inh	Runt-SMMHC FRET	Runt-CBFb FRET	Hck-Nef inh	RanGTP-Impb inh
Cn1c(=O)n(Cc2ccccc2F)c2ccccc21	-16	.	-1	2	5	40*
CCC(C)NC(=O)CCC(=O)Nc1ccc2nc(N3CCOCC3)cc(C)c2c1 (configuration not stated)	-8	102	3	.	3	-1
Cc1ccc(C(=O)Oc2cccnc2)cc1[N+](=O)[O-]	1	84	2	102*	5	1
CC(/C=C1\SC(=S)N(NS(=O)(=O)c2ccccc2)C1=O)=C\c1ccccc1	-7	90	-9	-1	74*	?
COc1ccc(NC(=O)CN2C(=O)COc3ccccc32)cc1OC	-1	119	.	.	.	1
COc1ccccc1N=c1oc2cc(O)ccc2cc1C(N)=O	-25	101	42	10	140*	179*
CCC(C)(C)NC(=O)CN(C(=O)CCC(=O)Nc1nccs1)c1ccc2c(c1)OCCO2	-9	.	.	.	.	-5
N=C1C(=O)OCC1c1ccccc1NC(=O)CN1CCOCC1 (configuration not stated)	6	115	3	-3	4	41*
O=C(N/N=C/c1ccc(OC(=O)c2ccc([N+](=O)[O-])cc2)cc1)c1cccnc1	-12	8.2*	.	.	.	3
CCC(C)(C)NC(=O)CN(CCc1cccc(C)c1)C(=O)c1csnn1	2	101	0	1	12	7
COC(=O)c1c(NC(=O)c2ccc(S(=O)(=O)N3CC(C)OC(C)C3)cc2)sc2c1CCN(C)C2 (configuration not stated)	.	100	.	.	.	.
CC1=NOC(=O)/C1=C\c1ccc(-c2ccc(Cl)c(C(=O)O)c2)o1	-12	86	-3	7	40	3
COc1ccc(S(=O)(=O)NNC(=O)C23CC4CC(CC(C4)C2)C3)cc1[N+](=O)[O-]	.	101	.	.	.	7
CC(OC(=O)c1cc(=O)[nH]c2ccccc12)C(=O)NCc1ccccc1 (configuration not stated)	.	98	.	.	.	2
O=C(Oc1cc2oc(=O)cc(-c3ccccc3)c2cc1Cl)C1CCCCC1	-14	113	-22	6	4	-4
O=C(NNc1nc(N2CCOCC2)nc(N2CCOCC2)n1)Nc1ccc(Cl)cc1	-9	.	1	-1	25	-1
COc1cccc(N=c2oc3cc(O)ccc3cc2C(=O)NCC2CCCO2)c1 (configuration not stated)	-23	99	90*	52*	82*	180*
O=C(CSc1n[nH]c(-c2ccccc2Br)n1)NCCN1C(=O)CSC1=O	12	96	1	0	0	-2
NC(=O)c1ccsc1NC(=O)COC(=O)c1cnccn1	.	80*	.	.	.	.
COC(=O)C1=COC(C)C2CN3CCc4c([nH]c5ccccc45)C3CC12 (configuration not stated)	-9	99	46	11	3	122*
O=C(O)C(=O)/C(=C\c1ccccc1)c1ccc2ccccc2n1	-11	115	52*	7	18	31*
CCC(C)[C@H](N)C(=O)NC[C@H]1CC[C@H](C(=O)N[C@@H](Cc2ccccc2)C(=O)O)CC1 (some centres not stated)	-2	100	.	.	.	-4
O=c1cc(CN2CCN(CCO)CC2)c2cc3c(cc2o1)CCC3	-1	.	2	-1	3	0
Cc1c(O)ccc2c(CN(C)Cc3ccccc3)cc(=O)oc12	2	95	81*	46	39	23*
O=C(O)c1ccc(N/N=C/c2ccc(-c3ccccc3Cl)o2)cc1	-17	97	81*	46	67*	54*

Screening data (PubChem)
